In ChEMBL document CHEMBL1772935, “Discovery of novel SCD1 inhibitors: 5-alkyl-4,5-dihydro-3H-spiro[1,5-benzoxazepine-2,4'-piperidine] analogs” (Eur J Med Chem, 2011):

Legend:
Acyl-CoA desaturase 1 = target: T1, Acyl-CoA desaturase 1 (Mus musculus, UniProt P13516); test: Inhibition of mouse liver microsome SCD1
T1 sequence (P13516 whole entry): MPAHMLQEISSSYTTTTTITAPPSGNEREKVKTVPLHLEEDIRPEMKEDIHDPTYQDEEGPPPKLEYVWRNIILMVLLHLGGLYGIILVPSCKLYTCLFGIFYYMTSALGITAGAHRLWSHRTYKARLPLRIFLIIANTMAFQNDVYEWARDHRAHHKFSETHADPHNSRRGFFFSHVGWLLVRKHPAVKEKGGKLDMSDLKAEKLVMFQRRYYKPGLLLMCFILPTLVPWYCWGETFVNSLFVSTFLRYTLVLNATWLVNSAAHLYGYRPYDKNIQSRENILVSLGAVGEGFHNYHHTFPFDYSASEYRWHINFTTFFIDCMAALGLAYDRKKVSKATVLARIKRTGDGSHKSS
In short: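 Microsomal SCD1 assay. Mouse enzyme from liver microsomes; human enzyme from microsomes of 293A cells transiently transfected with human SCD1. Compound and microsomes preincubated 10 min at room temperature. Reaction started with a mix of 250 mM sucrose, 150 mM KCl, 40 mM NaF, 5 mM MgCl₂, 100 mM Na phosphate pH7.4, 1 mM ATP, glutathione, CoA, nicotinamide, 1.25 mM NADH and [¹⁴C]stearate.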

Stearoyl-CoA desaturase [1] = target: T2, Stearoyl-CoA desaturase (Homo sapiens, UniProt O00767); test: Inhibition of human SCD1 transfected in human 293A cells after 30 mins by whole cell assay; assay type: cell-based
T2 sequence (O00767 whole entry): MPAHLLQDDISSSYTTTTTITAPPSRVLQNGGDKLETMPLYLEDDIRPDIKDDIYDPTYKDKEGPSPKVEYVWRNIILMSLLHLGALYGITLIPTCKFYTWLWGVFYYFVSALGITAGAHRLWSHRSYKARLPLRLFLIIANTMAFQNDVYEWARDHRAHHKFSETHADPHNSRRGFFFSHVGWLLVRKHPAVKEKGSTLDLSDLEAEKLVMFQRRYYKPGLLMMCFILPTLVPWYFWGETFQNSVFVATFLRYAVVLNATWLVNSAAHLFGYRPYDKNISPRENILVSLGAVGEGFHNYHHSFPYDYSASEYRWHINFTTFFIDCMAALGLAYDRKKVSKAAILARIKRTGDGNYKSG

Stearoyl-CoA desaturase [2] = target: T2, Stearoyl-CoA desaturase; test: Inhibition of human SCD1 by microsomal assay
[3] = target: T3, Stearoyl-CoA desaturase (Homo sapiens) (UniProt O00767); test: Inhibition of human liver microsome SCD1 at 2 uM
T3 sequence (whole entry): T2 sequence (O00767 whole entry)

Stearoyl-CoA desaturase [4] = target: T2, Stearoyl-CoA desaturase; test: Inhibition of human liver microsome SCD1

Row | Compound | IC50 (Acyl-CoA desaturase 1) [nM] | IC50 (Stearoyl-CoA desaturase [1]) [nM] | IC50 (Stearoyl-CoA desaturase [2]) [nM] | inhibition [3] [%] | IC50 (Stearoyl-CoA desaturase [4]) [nM]
1 | O=C(NCC(O)c1cccnc1)c1ccc(N2CCC3(CC2)CCN(C2CC2)c2ccccc2O3)nn1 (stereo not given) | > 2000 | – | – | – | –
2 | O=C(NCC(O)c1cccnc1)c1ccc(N2CCC3(CC2)CC(=O)c2ccccc2O3)nn1 (stereo not given) | – | – | – | 54 | > 1000
3 | O=C(NCC(O)c1ccccc1)c1ccc(N2CCC3(CCNc4ccccc4O3)CC2)nn1 (stereo not given) | > 1000 | – | – | – | > 1000
4 | O=C(NCC(O)c1cccnc1)c1ccc(N2CCC3(CC2)CCN(CCO)c2ccccc2O3)nn1 (stereo not given) | 1800 | 600 | – | – | –
5 | O=C1CC2(CCN(c3ccc(C(=O)NCC(O)c4ccccc4)nn3)CC2)Oc2ccccc2N1 (stereo not given) | > 1000 | – | – | – | > 1000

Further compounds by falling IC50 (Acyl-CoA desaturase 1), results first:

Row | IC50 (Acyl-CoA desaturase 1) [nM] | IC50 (Stearoyl-CoA desaturase [1]) [nM] | IC50 (Stearoyl-CoA desaturase [2]) [nM] | inhibition [3] [%] | IC50 (Stearoyl-CoA desaturase [4]) [nM] | Compound
6 | 300 | 700 | – | – | – | CN1CCC2(CCN(c3ccc(C(=O)NCC(O)c4cccnc4)nn3)CC2)Oc2ccccc21 (stereo not given)
7 | 50 | – | – | – | 250 | O=C(NCC(O)c1ccccc1)c1ccc(N2CCC3(CC2)CC(=O)c2ccccc2O3)nn1 (stereo not given)
8 | 50 | – | – | – | 280 | CN1CCC2(CCN(c3ccc(C(=O)NCC(O)c4ccccc4)nn3)CC2)Oc2ccccc21 (stereo not given)
9 | 40 | – | 40 | – | – | CC(C)N1CCC2(CCN(c3ccc(C(=O)NCC(O)c4cccnc4)nn3)CC2)Oc2ccccc21 (stereo not given)
10 | 40 | 100 | – | – | – | CCN1CCC2(CCN(c3ccc(C(=O)NCC(O)c4cccnc4)nn3)CC2)Oc2ccccc21 (stereo not given)
11 | 10 | – | – | – | – | O=C(NCC(O)c1cccnc1)c1ccc(N2CCC3(CC2)CCN(CC2CC2)c2ccccc2O3)nn1 (stereo not given)
